# Laboratory results from publication PMC3139708 (Nature chemical biology, 2011).
# Entries after “also recorded” stand apart in the source; their conditions may differ. Where a SMILES comes first, the peptide text is derived from it. [ ]: non-standard residue; d: D form. βAla = NCCC(=O)O
# Legend:
# FKBP(F36V) = FKBP(F36V) (Homo sapiens, UniProt P62942, F37V); assay: Fluorescence polarization competition binding against Fl-SLF; settings: polarization signal; Fl-SLF 1 nM, FKBP(F36V) 100 nM
# Summary of the method: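 Purified FKBP(F36V) and fluorescent Shield-1 analog Fl-SLF were held at fixed concentrations and incubated with a titration of synthetic test peptide. Tracer displacement was read as the decrease in fluorescence polarization.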
# FKBP domain = settings: ref [18],[26]; cited from earlier work
# [1] = test system: YFP-LID fusion proteins in U2OS cells; assay: YFP-LID degradation in transiently transfected U2OS cells; type: cell-based; settings: 24 hours Shield-1
# actin-GFP-LID = assay: Depletion of β-actin-AcGFP-LID in NIH3T3 cells, fluorescence microscopy; type: cell-based, human; settings: 2 μM Shield-1, 24 hours
# Summary of the method: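 NIH3T3 fibroblasts were retrovirally co-transduced (4 μg/mL polybrene, 4 h, 37 °C; then 24–36 h in growth medium) with human β-actin fused to Aequorea coerulescens GFP plus LID, and with β-actin-mCherry to mark microfilaments. Cells were cultured ± Shield-1, and green and red actin filaments were imaged by epifluorescence microscopy with a 40x objective.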
# YFP-LID [2] = assay: Simultaneous use of LID and DD systems in NIH3T3 cells: YFP-LID; type: cell-based; settings: various concentrations of Shield-1, 24 h, flow cytometry and microscopy
# Summary of the method: (§1)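 NIH3T3 cells stably co-transduced with YFP-LID and DD-mCherry were plated at 1 × 10⁵ cells/well. They were exposed to a range of Shield-1 concentrations for 24 h, then detached with trypsin-EDTA. YFP and mCherry were read in their respective channels by flow cytometry (typically 10,000 events) and by epifluorescence microscopy.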
# DD-mCherry = assay: Simultaneous use of LID and DD systems in NIH3T3 cells: DD-mCherry; type: cell-based; settings: various concentrations of Shield-1, 24 h, flow cytometry and microscopy
# Summary of the method: as §1
# YFP-LID [3] = assay: Shield-dependent degradation of YFP-LID in NIH3T3 cells, flow cytometry; type: cell-based
# Summary of the method: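 NIH3T3 cells were stably retrovirally transduced with YFP-FKBP(F36V) plus the 19-residue C-terminal peptide, with IRES-HcRed as infection marker. They were plated at 1 × 10⁵ per well and given vehicle or Shield-1 (1 pM–1 μM, or 1 μM for 24 h), then trypsinised. YFP was read by flow cytometry (typically 10,000 events) against untransduced-cell autofluorescence. Error bars are s.d. from at least two experiments.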
# [4] = test system: transcription factors fused to LID (Oct4, Klf4, Sox2, Myc, Lin28, Nanog); type: cell-based, human; Nanog mouse; settings: 2 μM Shield-1, 24 h, NIH3T3, immunoblot
# Summary of the method: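 LID was fused to the C-terminus of each of six transcription factors. Each was retrovirally transduced into NIH3T3 cells separately (4 μg/mL polybrene, 4 h, 37 °C; 24–36 h integration) in DMEM with 10% donor bovine serum. Cells got vehicle or 2 μM Shield-1 for 24 h. Lysates were immunoblotted with anti-Oct4, anti-Klf4, anti-HA (Sox2, Myc, Lin28) or anti-Flag (Nanog). α-Tubulin was the loading control; untransduced cells were the reference.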
# [5] = test system: YFP-FKBP(F36V)-degron-LPLPLP fusions (CL1, CyclinB, encephalomyocarditis virus degron); type: cell-based; settings: NIH3T3, flow cytometry
# Oct4-LID = assay: Reprogramming of MEFs; type: cell-based, murine embryonic fibroblasts; settings: 2 μM Shield-1 from day 3 post-infection
# Summary of the method: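 Fibroblasts came from transgenic mice carrying GFP driven by the Oct4 promoter. They were retrovirally transduced with Sox2, Myc, Klf4 and Oct4-LID, with untagged Oct4 as comparison. Vehicle or 2 μM Shield-1 was added on day 3 post-infection, and alkaline phosphatase staining was done on day 14. GFP-positive cells were moved to fresh feeder layer on day 19 and stained with APC anti-SSEA-1 on day 24.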
# [6] = test system: YFP-LID fusion proteins in HeLa cells; assay: YFP-LID degradation in transiently transfected HeLa cells; type: cell-based; settings: 24 hours Shield-1
# YFP = assay: Stability of YFP fused directly to the 19-residue peptide or its truncations; type: cell-based; settings: 1 μM Shield-1, 24 h, flow cytometry
# Summary of the method: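 The 19-residue peptide was fused directly to YFP, without FKBP, and stably transduced into NIH3T3 cells by retrovirus. Cells were plated at 1 × 10⁵ per well, treated with vehicle or 1 μM Shield-1 for 24 h, trypsinised and analysed by flow cytometry (typically 10,000 events). Error bars are s.d. from at least two experiments.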
# YFP-LID [7] = assay: Time course of YFP-LID degradation and recovery in NIH3T3 cells, flow cytometry; type: cell-based; settings: NIH3T3, absence of cycloheximide
# Summary of the method: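 Stably transduced NIH3T3 cells expressing YFP-LID were plated at 1 × 10⁵ cells/well. For degradation, Shield-1 was added and cells were sampled at various times. For recovery, Shield-1 was removed by changing to fresh growth medium containing 5 μM recombinant FKBP(F36V) at set times before analysis. YFP was read by flow cytometry, and the maximum fluorescence was set to 100%.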
# FKBP = settings: relative to Shield-1; ref [19]; cited from earlier work
# FKBP(F36V), sequence (P62942 whole entry F37V): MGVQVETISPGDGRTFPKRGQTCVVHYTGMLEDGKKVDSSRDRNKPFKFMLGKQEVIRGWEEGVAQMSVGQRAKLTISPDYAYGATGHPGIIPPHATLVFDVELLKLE
smiles,measurement,setting,value
CC(C)C[C@H](NC(=O)[C@H](CC(C)C)NC(=O)[C@@H](NC(=O)[C@@H](NC(=O)CNC(=O)[C@H](CCC(=O)O)NC(=O)[C@H](C)NC(=O)[C@@H](NC(=O)[C@H](CCC(=O)O)NC(=O)[C@H](CCC(=O)O)NC(=O)[C@@H](NC(=O)CNC(=O)[C@H](CCCNC(=N)N)NC(=O)[C@@H](NC(=O)CCN)[C@@H](C)O)C(C)C)C(C)C)C(C)C)C(C)C)C(=O)N[C@@H](CCCNC(=N)N)C(=O)N[C@@H](CCCNC(=N)N)C(=O)N[C@@H](CCCNC(=N)N)C(=O)NCC(=O)N[C@@H](CC(N)=O)C(=O)O [19-residue peptide] (H-[βAla]TRGVEEVAEGVVLLRRRGN-OH; N-terminus and C-terminus assumed),displacement of tracer Fl-SLF from FKBP,FKBP(F36V),dose-dependent decrease in polarization signal
CC[C@H](C(=O)N1CCCC[C@H]1C(=O)O[C@H](CCc1ccc(OC)c(OC)c1)c1cccc(OCCN2CCOCC2)c1)c1cc(OC)c(OC)c(OC)c1 [Shield-1],affinity for the FKBP domain,FKBP domain,sub-nanomolar
same,degradation of YFP-LID fusion proteins,[1],could be degraded in transient transfected HeLa and U2OS cells
same,GFP fluorescence of β-actin-GFP-LID after Shield-1,actin-GFP-LID,GFP fluorescence was absent
same,YFP-LID level,YFP-LID [2],dose-dependent depletion of YFP-LID
same,mCherry (DD-mCherry) level,DD-mCherry,simultaneous stabilization of mCherry
same,YFP fluorescence levels in Shield-treated cells above the background autofluorescence,"YFP-LID [3]; relative to untransduced NIH3T3 cells, flow cytometry",10-20%
same,degradation of LID-fused transcription factors,[4],all degraded in a Shield-1 dependent manner
same,stability of YFP-FKBP-degron-LPLPLP fusions with Shield-1,[5],an increase in fluorescence was observed
same,reprogramming to iPS cells of cells expressing Oct4-LID in the presence of Shield-1,Oct4-LID,unable to undergo reprogramming to iPS cells
same,degradation of YFP-LID fusion proteins,[6],could be degraded in transient transfected HeLa and U2OS cells
same,effect of Shield-1 on the stability of YFP-19mer,YFP,this instability is not affected by Shield-1; also recorded: no effect on the stability of this fusion
same,time for YFP levels to be reduced 50% upon addition of Shield-1,YFP-LID [7],45 min
CCC(CC)NC(=O)N1CCCC[C@H]1C(=O)O[C@H](CCc1ccc(OC)c(OC)c1)c1cccc(OCCN2CCOCC2)c1 [Shield-2],binding potency for FKBP,FKBP,less potent binding ligand for FKBP
same,destabilization of the LID domain,"YFP-LID [3]; NIH3T3 cells, compared with Shield-1",can also destabilize the LID domain although with slightly reduced potency
